Assay results from ChEMBL document CHEMBL1127440, “Structure-affinity relationship studies on 5-HT1A receptor ligands. 2. Heterobicyclic phenylpiperazines with N4-aralkyl substituents” (J Med Chem, 1994).

Biological target: T1, 5-hydroxytryptamine receptor 1A (Rattus norvegicus, UniProt P19327)
T1 sequence (P19327 whole entry): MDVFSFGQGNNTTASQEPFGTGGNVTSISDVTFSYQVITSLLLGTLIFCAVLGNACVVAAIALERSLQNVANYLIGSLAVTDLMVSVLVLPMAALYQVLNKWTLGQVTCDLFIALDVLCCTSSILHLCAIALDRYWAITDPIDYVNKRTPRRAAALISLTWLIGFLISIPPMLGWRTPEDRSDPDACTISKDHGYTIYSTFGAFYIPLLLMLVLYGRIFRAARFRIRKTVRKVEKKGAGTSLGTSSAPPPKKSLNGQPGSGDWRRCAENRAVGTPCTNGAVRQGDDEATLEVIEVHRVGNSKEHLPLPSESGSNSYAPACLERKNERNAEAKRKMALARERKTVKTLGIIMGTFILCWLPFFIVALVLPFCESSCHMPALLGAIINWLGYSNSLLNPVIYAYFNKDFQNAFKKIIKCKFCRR
Assay: Binding affinity to displace [3H]2-(di-N-propylamino)-8-hydroxy-tetralin from 5-hydroxytryptamine 1A (5-HT1A) receptor in rat frontal cortex homogenates
Type: tissue-based
In short: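 Rat frontal cortex homogenate; [3H]-8-OH-DPAT displaced from specific 5-HT1A sites. Each compound was tested at four to six concentrations in triplicate per assay. Three to six independent assays were run per compound. Ki ± SEM (nM) reported.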

Row | SMILES | Ki
1 | O=C(CCCN1CCN(c2cccc3c2OCCO3)CC1)c1ccc(F)cc1 | 1.4 nM
2 | c1ccc(OCCN2CCN(c3cccc4ccoc34)CC2)cc1 | 0.46 nM
3 | c1ccc(CCN2CCN(c3cccc4ccoc34)CC2)cc1 | 0.37 nM
4 | c1ccc(OCCCN2CCN(c3cccc4c3OCCO4)CC2)cc1 | 0.95 nM
5 | c1ccc(CN2CCN(c3cccc4c3OCCO4)CC2)cc1 | 28 nM
6 | c1ccc(CCN2CCN(c3cccc4c3OCCO4)CC2)cc1 | 0.47 nM
7 | O=C(NCCN1CCN(c2cccc3ccoc23)CC1)c1ccc(F)cc1 | 0.15 nM
8 | c1ccc(CN2CCN(c3cccc4ccoc34)CC2)cc1 | 22 nM
9 | c1ccc2c(c1)OCC(CN1CCN(c3cccc4ccoc34)CC1)O2 (stereo not drawn) | 5.8 nM
10 | O=C(CCCN1CCN(c2cccc3ccoc23)CC1)c1ccc(F)cc1 | 1 nM
11 | O=C(NCCN1CCN(c2cccc3ccoc23)CC1)C1CCCCC1 | 0.2 nM
12 | c1ccc(OCCCN2CCN(c3cccc4ccoc34)CC2)cc1 | 0.85 nM
13 | O=C(NCCN1CCN(c2cccc3c2OCCO3)CC1)c1ccc(F)cc1 | 0.3 nM
14 | c1ccc2c(c1)OCC(CN1CCN(c3cccc4c3OCCO4)CC1)O2 (stereo not drawn) | 4 nM
15 | O=C(CCCN1CCN(c2cccc3c2OCCO3)CC1)c1ccccc1 | 0.67 nM
16 | O=C(NCCN1CCN(c2cccc3c2OCCO3)CC1)C1CCCCC1 | 0.44 nM
17 | c1ccc(OCCN2CCN(c3cccc4c3OCCO4)CC2)cc1 | 0.73 nM
18 | c1ccc(CCCCN2CCN(c3cccc4c3OCCO4)CC2)cc1 | 0.32 nM
